Results taken from ChEMBL document CHEMBL4396890, “Synthesis, Biological Evaluation, Structure-Activity Relationship, and Mechanism of Action Studies of Quinoline-Metronidazole Derivatives Against Experimental Visceral Leishmaniasis” (J Med Chem, 2019).
Activity calls are given as the source filed them. The calls are words filed in the database; no cut-off is given here.

Assays:
[1] = Clearance in BALB/c mouse at 50 mg/kg, po administered via gavage by LC-MS/MS analysis; format: ADME, organism-based; conditions: in vivo
Leishmania donovani [2] = experiment: Induction of apoptosis in Leishmania donovani MHOM/IN/80/Dd8 promastigotes assessed as DNA fragmentation at 50 uM after 48 hrs by TUNEL staining-based fluorescence assay; format: functional, organism-based
Summary of the method: (§1)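 Log-phase promastigotes (1 × 10^5) were treated with 50 μM compound or 0.1% DMSO vehicle for 48 h. DNA fragmentation was labelled with an APO-BrdU TUNEL kit with PI counterstain. Cells were imaged by phase-contrast and fluorescence microscopy.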

Leishmania donovani [3] = experiment: Induction of apoptosis in Leishmania donovani MHOM/IN/80/Dd8 promastigotes assessed as late apoptotic cells at 50 uM measured after 12 hrs by Annexin V-FITC/propidium iodide staining based assay (reference value: 0.46%); format: functional
Leishmania donovani [4] = experiment: Induction of nitric oxide generation in Leishmania donovani MHOM/IN/80/Dd8 promastigotes assessed as increase in fluorescence at 50 uM measured after 12 hrs by DAF-2DA dye-based flow cytometry relative to control; format: functional
Summary of the method: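 Log-phase promastigotes exposed to 50 μM for 6–18 h, vehicle control 0.1% DMSO, then labelled with 40 μM DAF-2DA. Fluorescence (GMFC) read by flow cytometry and expressed as fold change over vehicle. At least 3 independent experiments in duplicate.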

Leishmania donovani [5] = experiment: Antileishmanial activity against Leishmania donovani MHOM/IN/80/Dd8 amastigotes harboring luciferase reporter gene infected in mouse J774 cells assessed as stimulation of host immunity by measuring change in TGFbeta level at 50 uM after 48 hrs by ELISA; format: functional, organism-based
Summary of the method: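 Infected J774 macrophages (24 h infection) were treated with 50 μM compound for 48 h. Culture supernatants were assayed by ELISA for TNF-α and IL-12 (Th1) and for TGF-β and IL-10 (Th2), compared with infected untreated cells.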

Leishmania donovani [6] = experiment: Induction of apoptosis in Leishmania donovani MHOM/IN/80/Dd8 promastigotes assessed as early apoptotic cells at 50 uM measured after 12 hrs by Annexin V-FITC/propidium iodide staining based assay (reference value: 6.91%); format: functional
Leishmania donovani [7] = experiment: Antileishmanial activity against Leishmania donovani MHOM/IN/80/Dd8 promastigotes infected in BALB/c mouse assessed as reduction in parasite load in spleen at 25 mg/kg, ip administered once daily for 5 days measured 7 days post dose by giemsa staining-based assay relative to control; format: functional; parameters: scale not given: the % may be the effect or the level left
Summary of the method: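 Hamster-passaged strain was transformed to promastigotes. Stationary-phase cells (2 × 10^7 in 0.2 mL PBS) were injected into the tail vein of BALB/c mice. From day 15 post-infection, mice received compound ip in 8% DMSO in PBS for 5 consecutive days, 5 mice per group. Mice were killed day 7 post-treatment. Liver and spleen burden was read from Giemsa-stained stamp smears as LDU.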

Leishmania donovani [8] = experiment: Induction of plasma membrane permeabilization in Leishmania donovani MHOM/IN/80/Dd8 promastigotes assessed as non specific pore formation at MIC measured after 4 hrs by sytox green dye based flow cytometry; format: functional, organism-based
Leishmania donovani [9] = experiment: Induction of mitochondrial potential loss in Leishmania donovani MHOM/IN/80/Dd8 promastigotes at 50 uM by JC1 dye-based flow cytometry; format: functional, organism-based; conditions: TDE = time-dependent effect
Summary of the method: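 Exponential-phase promastigotes were incubated with 50 μM compound for 6−48 h, or 0.1% DMSO vehicle. CCCP (50 μM) served as positive control. After JC-1 staining, the red-to-green fluorescence shift was measured by flow cytometry.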

Leishmania donovani [10] = experiment: Induction of plasma membrane permeabilization in Leishmania donovani MHOM/IN/80/Dd8 promastigotes assessed as increase in fluorescence at MIC measured after 4 hrs by sytox green dye based flow cytometry relative to 0.1 % triton-X 100; format: functional
Leishmania donovani [11] = experiment: Induction of apoptosis in Leishmania donovani MHOM/IN/80/Dd8 promastigotes assessed as DNA fragmentation at 50 uM after 48 hrs by TUNEL staining-based confocal microscopic analysis; format: functional, organism-based; summary of the method: as §1

Cc1cc(-c2ccc(OCCn3c([N+](=O)[O-])cnc3C)cc2)nc2ccccc12
CL/F [1]: 45.8 mL/min/kg
Activity (Leishmania donovani [2]): Active
Activity (Leishmania donovani [3]): 20.59%
fold change (FC) (Leishmania donovani [4]): 3.6
Activity (Leishmania donovani [5]): inactive
Activity (Leishmania donovani [6]): 12.89%
Activity (Leishmania donovani [7]): >62%
Activity (Leishmania donovani [8]): inactive
Activity (Leishmania donovani [9]): Tde
Activity (Leishmania donovani [10]): 3.63%
Activity (Leishmania donovani [11]): Active
